Test results reported in ChEMBL document CHEMBL1914406, “Inhibitory effect of novel 5-O-acyl juglones on mammalian DNA polymerase activity, cancer cell growth and inflammatory response” (Bioorg Med Chem, 2011).
Active and inactive are the calls of the source. The rule behind the calls is not given here.

How the values were obtained:
[1] = Inhibition of human DNA polymerase epsilon using poly(dA)/oligo(dT)18 (A/T = 2/1) and dTTP as the DNA template-primer and nucleotide substrate after 60 mins
Method in brief: (§1)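 Compound in DMSO, sonicated 30 s. Premixed 0 °C, 10 min with enzyme (0.05 units) in 50 mM Tris-HCl pH 7.5, 1 mM DTT, 50% glycerol, 0.1 mM EDTA, then added to standard reaction mixture. Template-primers: poly(dA)/oligo(dT)18 (2/1) for pols, oligo(dT)18 for TdT, poly(rA)/oligo(dT)18 for HIV-1 RT, with [3H]dTTP. 60 min at 37 °C (Taq 74 °C). Activity relative to no-inhibitor control; mean ± SE of three experiments.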

DNA polymerase iota = DNA polymerase iota (Mus musculus, UniProt Q6R3M4); assay: Inhibition of C-terminal His6-tagged mouse DNA polymerase iota using poly(dA)/oligo(dT)18 (A/T = 2/1) and dTTP as the DNA template-primer and nucleotide substrate after 60 mins; method in brief: as §1
[2] = target: Human immunodeficiency virus type 1 reverse transcriptase (Human immunodeficiency virus 1, UniProt Q72547); assay: Inhibition of HIV-1 reverse transcriptase using poly(rA)/oligo(dT)18(A/T = 2/1) and dTTP as the DNA template-primer and nucleotide substrate after 60 mins; method in brief: as §1
Mus musculus = assay: Antiinflammatory activity in mouse assessed as inhibition of TPA-induced mouse ear edema at 500 ug/ear administered 30 mins before TPA challenge measured after 7 hrs relative to untreated control; type: functional, organism-based
Method in brief: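 Compound (500 µg) applied to one mouse ear; 30 min later TPA (0.5 µg) applied to both ears. Edema scored after 7 h and expressed as percentage of edema. Mean ± SE, n = 6.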

Nucleic Acid = assay: Binding affinity to DNA assessed as thermal transition of DNA relative to control; type: nucleic-acid assay
[3] = target: T1, DNA polymerase lambda (Homo sapiens) (UniProt Q9UGP5); assay: Inhibition of recombinant His-tagged human DNA polymerase lambda using bovine deoxyribonuclease 1-treated DNA and dNTP as the DNA template-primer and nucleotide substrate at 10 uM after 60 mins
T1 sequence (whole entry): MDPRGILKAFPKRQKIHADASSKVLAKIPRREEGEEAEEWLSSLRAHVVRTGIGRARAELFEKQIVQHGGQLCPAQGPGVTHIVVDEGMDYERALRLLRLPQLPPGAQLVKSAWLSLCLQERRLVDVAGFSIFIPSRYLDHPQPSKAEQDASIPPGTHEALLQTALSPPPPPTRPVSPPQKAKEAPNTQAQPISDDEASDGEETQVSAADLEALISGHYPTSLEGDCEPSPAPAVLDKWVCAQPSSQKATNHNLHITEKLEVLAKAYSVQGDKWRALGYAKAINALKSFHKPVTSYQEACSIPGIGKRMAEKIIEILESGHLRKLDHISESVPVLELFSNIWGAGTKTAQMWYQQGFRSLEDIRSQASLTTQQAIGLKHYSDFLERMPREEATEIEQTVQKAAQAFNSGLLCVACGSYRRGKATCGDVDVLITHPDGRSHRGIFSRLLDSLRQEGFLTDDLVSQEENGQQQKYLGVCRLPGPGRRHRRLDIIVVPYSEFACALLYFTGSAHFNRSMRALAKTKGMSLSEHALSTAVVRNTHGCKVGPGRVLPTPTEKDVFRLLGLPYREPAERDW

[4] = target: DNA-directed DNA polymerase (Enterobacteria phage T4, UniProt P04415); assay: Inhibition of T4 pol using poly(dA)/oligo(dT)18 (A/T = 2/1) and dTTP as the DNA template-primer and nucleotide substrate after 60 mins; set-up: species or system Tequatrovirus T4; method in brief: as §1
Bos taurus = species on record: Bos taurus; assay: Inhibition of calf DNA polymerase alpha using poly(dA)/oligo(dT)18 (A/T = 2/1) and dTTP as the DNA template-primer and nucleotide substrate at 10 uM after 60 mins; method in brief: as §1
Polynucleotide kinase = Polynucleotide kinase (Enterobacteria phage T4, UniProt P06855); assay: Inhibition of T4 polynucleotide kinase using 5'-hydroxyl termini of DNA and [gamma-32ATP] after 30 mins by liquid scintillation counting; set-up: species or system Tequatrovirus T4
[5] = target: T2, DNA polymerase kappa (Homo sapiens) (UniProt Q9UBT6); assay: Inhibition of C-terminal His6-tagged human DNA polymerase kappa (amino acids 1 to 560) using poly(dA)/oligo(dT)18 (A/T = 2/1) and dTTP as the DNA template-primer and nucleotide substrate at 10 uM after 60 mins
T2 sequence (whole entry): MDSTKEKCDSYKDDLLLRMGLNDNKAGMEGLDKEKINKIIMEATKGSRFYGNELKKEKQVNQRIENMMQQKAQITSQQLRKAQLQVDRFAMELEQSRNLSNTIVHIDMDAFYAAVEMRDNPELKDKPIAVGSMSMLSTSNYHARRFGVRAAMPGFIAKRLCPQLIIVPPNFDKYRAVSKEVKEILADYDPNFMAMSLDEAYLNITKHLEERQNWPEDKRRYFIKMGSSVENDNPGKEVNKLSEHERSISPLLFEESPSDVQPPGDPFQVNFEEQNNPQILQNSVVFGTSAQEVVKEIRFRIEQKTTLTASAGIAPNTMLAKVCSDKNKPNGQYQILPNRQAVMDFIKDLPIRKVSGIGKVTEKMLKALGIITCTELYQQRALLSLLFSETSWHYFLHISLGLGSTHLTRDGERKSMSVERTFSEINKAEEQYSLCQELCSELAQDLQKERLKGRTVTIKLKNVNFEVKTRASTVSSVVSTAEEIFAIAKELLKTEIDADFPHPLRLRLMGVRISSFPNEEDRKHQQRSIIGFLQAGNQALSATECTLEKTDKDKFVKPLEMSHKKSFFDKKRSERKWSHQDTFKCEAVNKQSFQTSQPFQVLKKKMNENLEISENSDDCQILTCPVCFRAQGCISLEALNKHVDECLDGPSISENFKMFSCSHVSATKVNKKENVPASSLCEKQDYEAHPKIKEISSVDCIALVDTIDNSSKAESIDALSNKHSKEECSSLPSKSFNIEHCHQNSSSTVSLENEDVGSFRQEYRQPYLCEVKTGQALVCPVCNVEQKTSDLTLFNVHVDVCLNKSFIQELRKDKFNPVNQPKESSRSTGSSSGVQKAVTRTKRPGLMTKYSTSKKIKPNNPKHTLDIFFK

DNA polymerase eta = DNA polymerase eta (Homo sapiens, UniProt Q9Y253); assay: Inhibition of C-terminal His6-tagged human DNA polymerase eta (amino acids 1 to 511) using poly(dA)/oligo(dT)18 (A/T = 2/1) and dTTP as the DNA template-primer and nucleotide substrate after 60 mins; method in brief: as §1
[6] = Inhibition of Escherichia coli DNA polymerase 1 Klenow fragment using poly(dA)/oligo(dT)18 (A/T = 2/1) and dTTP as the DNA template-primer and nucleotide substrate after 60 mins; method in brief: as §1
DNA polymerase kappa = DNA polymerase kappa (Homo sapiens, UniProt Q9UBT6); assay: Inhibition of C-terminal His6-tagged human DNA polymerase kappa (amino acids 1 to 560) using poly(dA)/oligo(dT)18 (A/T = 2/1) and dTTP as the DNA template-primer and nucleotide substrate after 60 mins; method in brief: as §1

Sequence of DNA polymerase eta (Q9Y253 whole entry, the tested form may be a part): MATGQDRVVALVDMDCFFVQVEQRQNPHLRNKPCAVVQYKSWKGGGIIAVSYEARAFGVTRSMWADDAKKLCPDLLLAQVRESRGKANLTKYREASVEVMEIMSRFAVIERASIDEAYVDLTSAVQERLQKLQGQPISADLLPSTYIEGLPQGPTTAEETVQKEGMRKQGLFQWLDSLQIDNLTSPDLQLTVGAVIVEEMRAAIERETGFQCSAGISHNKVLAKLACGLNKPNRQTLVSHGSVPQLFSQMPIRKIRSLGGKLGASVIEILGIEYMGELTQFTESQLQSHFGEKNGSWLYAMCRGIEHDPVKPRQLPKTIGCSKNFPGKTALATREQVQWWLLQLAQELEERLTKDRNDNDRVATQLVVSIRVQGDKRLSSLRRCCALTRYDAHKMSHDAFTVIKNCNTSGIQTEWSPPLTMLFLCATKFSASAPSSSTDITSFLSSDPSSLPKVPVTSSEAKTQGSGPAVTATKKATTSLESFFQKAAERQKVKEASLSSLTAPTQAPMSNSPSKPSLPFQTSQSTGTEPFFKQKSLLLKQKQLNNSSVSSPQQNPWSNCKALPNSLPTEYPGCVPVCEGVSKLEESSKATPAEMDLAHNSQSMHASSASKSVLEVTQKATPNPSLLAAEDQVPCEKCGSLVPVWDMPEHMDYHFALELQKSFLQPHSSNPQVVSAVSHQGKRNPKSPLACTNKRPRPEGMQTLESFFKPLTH
Sequence of DNA-directed DNA polymerase (P04415 whole entry): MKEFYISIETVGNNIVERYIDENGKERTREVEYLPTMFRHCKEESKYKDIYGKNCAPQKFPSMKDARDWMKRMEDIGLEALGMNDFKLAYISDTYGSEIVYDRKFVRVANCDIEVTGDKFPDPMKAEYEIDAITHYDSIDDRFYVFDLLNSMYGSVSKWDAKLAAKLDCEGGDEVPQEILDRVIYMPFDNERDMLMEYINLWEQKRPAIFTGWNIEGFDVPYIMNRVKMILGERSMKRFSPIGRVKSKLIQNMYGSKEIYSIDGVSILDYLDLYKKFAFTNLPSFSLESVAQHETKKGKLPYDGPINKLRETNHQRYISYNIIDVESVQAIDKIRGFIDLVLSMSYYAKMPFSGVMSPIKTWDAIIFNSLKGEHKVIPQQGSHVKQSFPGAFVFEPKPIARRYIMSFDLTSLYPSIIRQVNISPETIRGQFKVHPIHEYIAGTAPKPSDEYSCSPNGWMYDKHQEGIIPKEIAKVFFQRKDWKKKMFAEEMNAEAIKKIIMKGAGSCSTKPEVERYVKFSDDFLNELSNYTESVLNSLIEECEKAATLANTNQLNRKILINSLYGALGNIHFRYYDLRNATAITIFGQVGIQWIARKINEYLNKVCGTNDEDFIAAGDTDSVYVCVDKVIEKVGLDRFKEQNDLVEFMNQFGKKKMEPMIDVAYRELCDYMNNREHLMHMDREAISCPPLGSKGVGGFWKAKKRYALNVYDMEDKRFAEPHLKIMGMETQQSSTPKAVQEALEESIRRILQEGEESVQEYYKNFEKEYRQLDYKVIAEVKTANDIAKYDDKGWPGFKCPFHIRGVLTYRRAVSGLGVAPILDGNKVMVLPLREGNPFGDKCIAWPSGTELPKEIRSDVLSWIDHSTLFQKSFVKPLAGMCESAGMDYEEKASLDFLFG
Sequence of DNA polymerase iota (Q6R3M4 whole entry): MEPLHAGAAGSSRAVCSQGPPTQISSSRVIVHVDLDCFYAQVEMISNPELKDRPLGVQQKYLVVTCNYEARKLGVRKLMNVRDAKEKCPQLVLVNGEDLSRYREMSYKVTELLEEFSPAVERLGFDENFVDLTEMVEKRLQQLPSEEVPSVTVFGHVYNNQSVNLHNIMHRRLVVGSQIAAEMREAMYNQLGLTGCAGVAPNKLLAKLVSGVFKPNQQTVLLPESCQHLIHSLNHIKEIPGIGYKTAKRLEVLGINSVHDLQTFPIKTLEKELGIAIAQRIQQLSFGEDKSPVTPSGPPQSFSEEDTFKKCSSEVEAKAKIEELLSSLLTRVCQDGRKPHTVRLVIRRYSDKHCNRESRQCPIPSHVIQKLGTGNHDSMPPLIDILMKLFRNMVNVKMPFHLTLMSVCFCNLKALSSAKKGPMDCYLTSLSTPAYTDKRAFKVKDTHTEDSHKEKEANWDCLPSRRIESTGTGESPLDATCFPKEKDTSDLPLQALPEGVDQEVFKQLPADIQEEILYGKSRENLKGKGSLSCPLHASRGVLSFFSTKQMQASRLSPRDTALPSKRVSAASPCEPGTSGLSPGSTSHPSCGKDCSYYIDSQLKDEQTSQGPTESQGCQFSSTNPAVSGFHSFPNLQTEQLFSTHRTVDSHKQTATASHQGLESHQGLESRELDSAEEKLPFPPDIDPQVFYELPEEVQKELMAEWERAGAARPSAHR
Sequence of Polynucleotide kinase (P06855 whole entry, the tested form may be a part): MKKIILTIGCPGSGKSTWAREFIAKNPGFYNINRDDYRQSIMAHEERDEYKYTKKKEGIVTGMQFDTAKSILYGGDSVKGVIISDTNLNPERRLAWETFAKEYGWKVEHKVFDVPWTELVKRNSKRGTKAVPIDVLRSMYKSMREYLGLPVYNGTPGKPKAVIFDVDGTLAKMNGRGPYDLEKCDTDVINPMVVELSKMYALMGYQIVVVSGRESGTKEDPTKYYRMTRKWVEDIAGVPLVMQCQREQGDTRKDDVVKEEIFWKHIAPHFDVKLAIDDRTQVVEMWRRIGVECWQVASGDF

Row | SMILES | IC50 [1] | IC50 (DNA polymerase iota) | IC50 [2] | Activity (Mus musculus) | Activity (Nucleic Acid) | inhibition [3] | IC50 [4] | inhibition (Bos taurus) | IC50 (Polynucleotide kinase) | inhibition [5] | IC50 (DNA polymerase eta) | IC50 [6] | IC50 (DNA polymerase kappa)
1 | CCCCCCCC/C=C\CCCCCCCC(=O)Oc1cccc2c1C(=O)C=CC2=O | 0.7 µM | 8.7 µM | > 100 µM | Active | inactive | Active | > 100 µM | Active | > 100 µM | Active | 8.4 µM | > 100 µM | 8.1 µM
2 | CCCCCCCCCCCC(=O)Oc1cccc2c1C(=O)C=CC2=O | 6.6 µM | 7.1 µM | > 100 µM | Active | inactive | Active | > 100 µM | Active | > 100 µM | Active | 6.9 µM | > 100 µM | 6.8 µM
